We go through four compounds from ChEMBL document CHEMBL1144742, “Mithramycin analogues generated by combinatorial biosynthesis show improved bioactivity” (2008).

The test system of one test is MCF7. Put plainly: Induction of apoptosis in estrogen receptor positive human MCF7 cells at 15 uM after 24 hrs by TUNEL assay. The class given is functional. A digest of the protocol: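 ER-positive MCF-7 breast cancer cells, exposed 24 h at 15 μM. Apoptotic cells scored by TUNEL labelling and confocal microscopy, expressed as percent TUNEL-positive, normalized against untreated baseline. Mean ± standard error from three independent experiments.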

In the next test the test system is MDA-MB-231. Nature of the test: Induction of apoptosis in estrogen receptor negative human MDA231 cells at 20 uM after 24 hrs by TUNEL assay. The class given is functional. A digest of the protocol:
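ER-negative MDA-231 breast cancer cells, treated 24 h at 20 μM. Apoptosis read by TUNEL staining with confocal microscopy as percent TUNEL-positive cells. Baseline apoptosis of untreated cells used for normalization. Mean ± standard error of three independent experiments.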

For `CO[C@H](C(=O)[C@@H](O)[C@@H](C)O)[C@@H]1Cc2cc3cc(O[C@H]4C[C@@H](O[C@H]5C[C@@H](O)[C@H](O)[C@@H](C)O5)[C@H](O)[C@@H](C)O4)c(C)c(O)c3c(O)c2C(=O)[C@H]1O[C@H]1C[C@@H](O[C@H]2C[C@@H](O[C@H]3C[C@](C)(O)[C@H](O)[C@@H](C)O3)[C@@H](O)[C@H](C)O2)[C@H](O)[C@@H](C)O1`, the Activity with MCF7 worked out at 3.9%; with MDA-MB-231, 6.46%.
Turning to `CO[C@H](C(=O)[C@@H](O)[C@@H](C)O)[C@@H]1Cc2cc3cc(O[C@H]4C[C@@H](O)[C@H](O)[C@@H](C)O4)c(C)c(O)c3c(O)c2C(=O)[C@H]1O[C@H]1C[C@@H](O[C@H]2C[C@@H](O[C@H]3C[C@](C)(O)[C@H](O)[C@@H](C)O3)[C@@H](O)[C@@H](C)O2)[C@H](O)[C@@H](C)O1`, the Activity in the test on MCF7 is 26.3%; with MDA-MB-231, 12.6%.
On the same counts, the results for `CO[C@H](C(=O)[C@@H](O)[C@@H](C)O)[C@@H]1Cc2cc3cc(O[C@H]4C[C@@H](O[C@H]5C[C@@H](O)[C@H](O)[C@@H](C)O5)[C@H](O)[C@@H](C)O4)c(C)c(O)c3c(O)c2C(=O)[C@H]1O[C@H]1C[C@@H](O[C@H]2C[C@](C)(O)[C@H](O)[C@@H](C)O2)[C@H](O)[C@@H](C)O1` are 50.3% and 7.29%.
For `CO[C@H](C(=O)[C@@H](O)[C@@H](C)O)[C@@H]1Cc2cc3cc(O[C@H]4C[C@@H](O[C@H]5C[C@@H](O)[C@H](O)[C@@H](C)O5)[C@H](O)[C@@H](C)O4)c(C)c(O)c3c(O)c2C(=O)[C@H]1O[C@H]1C[C@@H](O[C@H]2C[C@@H](O[C@H]3C[C@H](O)[C@H](O)[C@@H](C)O3)[C@@H](O)[C@@H](C)O2)[C@H](O)[C@@H](C)O1` the same measures were 64.8% and 63.6%.
